According to ChEMBL document CHEMBL1212859, “Novel aminopeptidase N (APN/CD13) inhibitors derived from 3-phenylalanyl-N'-substituted-2,6-piperidinedione” (Bioorg Med Chem, 2010):

How the values were obtained:
Aminopeptidase N = target: T1, Aminopeptidase N (Sus scrofa, UniProt P15145); test: Inhibition of pig kidney microsome aminopeptidase N after 30 mins by UV-vis spectrophotometric analysis
T1 sequence (P15145 whole entry): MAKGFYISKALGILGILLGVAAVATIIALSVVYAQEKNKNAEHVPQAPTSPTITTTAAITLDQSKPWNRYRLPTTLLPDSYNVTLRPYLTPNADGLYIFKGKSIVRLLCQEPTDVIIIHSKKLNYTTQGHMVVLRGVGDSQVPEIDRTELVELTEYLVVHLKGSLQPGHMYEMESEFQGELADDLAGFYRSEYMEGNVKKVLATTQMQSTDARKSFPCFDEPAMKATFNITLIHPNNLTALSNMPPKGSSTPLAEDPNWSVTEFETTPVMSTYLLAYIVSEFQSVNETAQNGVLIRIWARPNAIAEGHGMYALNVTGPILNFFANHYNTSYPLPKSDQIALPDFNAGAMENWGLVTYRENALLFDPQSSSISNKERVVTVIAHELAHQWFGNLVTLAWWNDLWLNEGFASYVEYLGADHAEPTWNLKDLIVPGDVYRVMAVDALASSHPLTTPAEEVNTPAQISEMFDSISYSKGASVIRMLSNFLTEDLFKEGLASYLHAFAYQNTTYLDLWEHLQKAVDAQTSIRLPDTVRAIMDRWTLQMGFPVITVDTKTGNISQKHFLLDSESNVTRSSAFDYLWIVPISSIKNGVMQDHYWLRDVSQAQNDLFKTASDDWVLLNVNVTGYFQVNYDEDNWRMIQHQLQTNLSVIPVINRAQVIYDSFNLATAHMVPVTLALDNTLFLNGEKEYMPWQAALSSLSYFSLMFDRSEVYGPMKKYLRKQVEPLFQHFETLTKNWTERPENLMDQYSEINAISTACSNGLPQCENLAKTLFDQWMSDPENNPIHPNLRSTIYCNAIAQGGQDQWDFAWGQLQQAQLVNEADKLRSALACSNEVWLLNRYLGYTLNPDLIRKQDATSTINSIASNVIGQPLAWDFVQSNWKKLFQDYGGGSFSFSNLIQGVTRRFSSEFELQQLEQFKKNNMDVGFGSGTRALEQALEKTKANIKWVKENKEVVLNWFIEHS
Outline: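 Enzyme was porcine kidney microsomal aminopeptidase at 4 mg/ml final, with L-Leu-p-nitroanilide as substrate. Inhibitor solutions were made in assay buffer adjusted to pH 7.5. Inhibitors were preincubated with enzyme for 30 min at room temperature.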

[1] = target: 72 kDa type IV collagenase (Homo sapiens, UniProt P08253); test: Inhibition of MMP2 after 30 mins
Chain of 72 kDa type IV collagenase (P08253 whole entry): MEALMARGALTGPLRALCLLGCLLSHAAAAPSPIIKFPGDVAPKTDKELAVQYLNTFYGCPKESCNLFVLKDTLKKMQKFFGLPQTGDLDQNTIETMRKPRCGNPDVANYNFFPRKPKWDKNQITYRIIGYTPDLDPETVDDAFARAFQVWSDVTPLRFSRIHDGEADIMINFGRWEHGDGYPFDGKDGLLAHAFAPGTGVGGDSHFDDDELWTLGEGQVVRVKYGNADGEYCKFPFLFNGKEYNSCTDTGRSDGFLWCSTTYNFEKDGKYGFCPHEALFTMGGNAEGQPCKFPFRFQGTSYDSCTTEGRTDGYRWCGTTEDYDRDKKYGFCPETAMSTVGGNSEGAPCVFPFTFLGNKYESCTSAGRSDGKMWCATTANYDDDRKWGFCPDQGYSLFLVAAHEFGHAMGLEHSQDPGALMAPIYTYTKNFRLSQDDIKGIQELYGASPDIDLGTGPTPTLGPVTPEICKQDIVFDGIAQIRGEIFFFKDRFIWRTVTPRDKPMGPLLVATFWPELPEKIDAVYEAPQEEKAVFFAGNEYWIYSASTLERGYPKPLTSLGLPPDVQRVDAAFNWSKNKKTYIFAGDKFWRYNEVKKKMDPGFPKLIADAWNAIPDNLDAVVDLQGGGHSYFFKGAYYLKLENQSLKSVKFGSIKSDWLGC
Outline: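 Gelatinase A (MMP-2), synthesized substrate and inhibitor were dissolved together in 50 mmol/L sodium borate, pH 8.5, and incubated for 30 min at 37 °C. TNBS was used in the assay.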

HL-60 = test: Cytotoxicity against human HL60 cells expressing aminopeptidase N after 72 hrs by MTT assay; type: functional, cell-based; conditions: HL-60, 72 h
Outline: (§1)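 Cells grown in RPMI1640 with 10% FBS at 37 °C under humidified 5% CO2. HL-60 cells have high APN expression and MDA-MB-231 cells have low expression. Plated at 10,000 cells/well and allowed 4 h in complete medium. Exposed for 72 h to five concentrations from 2000 down to […]. Proliferation read by MTT. Mean of three independent experiments.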

MDA-MB-231 = test: Cytotoxicity against human MDA-MB-231 cells after 72 hrs by MTT assay; type: functional, cell-based; conditions: MDA-MB-231, 72 h; outline: as §1

Row | IC50 (Aminopeptidase N) [µM] | IC50 [1] [µM] | Structure (SMILES) | IC50 (HL-60) [µM] | IC50 (MDA-MB-231) [µM]
1 | 91.6 | 129 | C[C@H](NC(=O)CN1C(=O)CC[C@H](NC(=O)[C@@H](N)Cc2ccccc2)C1=O)C(=O)OCc1ccccc1 |  | 
2 | 30.1 | 18.5 | CC(C)[C@H](NC(=O)CN1C(=O)CC[C@H](NC(=O)[C@@H](N)Cc2ccccc2)C1=O)C(=O)OCc1ccccc1 |  | 
3 | 30.2 | 121 | CC(C)C[C@H](NC(=O)CN1C(=O)CC[C@H](NC(=O)[C@@H](N)Cc2ccccc2)C1=O)C(=O)OCc1ccccc1 |  | 
4 | 6.48 | 12 | N[C@@H](Cc1ccccc1)C(=O)N[C@H]1CCC(=O)N(CC(=O)N[C@@H](Cc2ccccc2)C(=O)OCc2ccccc2)C1=O | 2540 | 10200
5 | 91.4 | 272 | N[C@@H](Cc1ccccc1)C(=O)N[C@H]1CCC(=O)N(CC(=O)N[C@@H](CCC(=O)OCc2ccccc2)C(=O)OCc2ccccc2)C1=O |  | 
6 | 38.7 | 107 | N[C@@H](Cc1ccccc1)C(=O)N[C@H]1CCC(=O)N(CC(=O)NCC(=O)O)C1=O |  | 
7 | 110 | 155 | C[C@H](NC(=O)CN1C(=O)CC[C@H](NC(=O)[C@@H](N)Cc2ccccc2)C1=O)C(=O)O |  | 
8 | 13.3 | > 1000 | CC(C)[C@H](NC(=O)CN1C(=O)CC[C@H](NC(=O)[C@@H](N)Cc2ccccc2)C1=O)C(=O)O |  | 
9 | 8.42 | > 1000 | CC(C)C[C@H](NC(=O)CN1C(=O)CC[C@H](NC(=O)[C@@H](N)Cc2ccccc2)C1=O)C(=O)O | 5210 | 14400
10 | 66.4 | 316 | N[C@@H](Cc1ccccc1)C(=O)N[C@H]1CCC(=O)N(CC(=O)N[C@@H](Cc2ccccc2)C(=O)O)C1=O |  | 
11 | 252 | 122 | N[C@@H](Cc1ccccc1)C(=O)N[C@H]1CCC(=O)N(CC(=O)Nc2ccc(F)cc2)C1=O |  | 
12 | 178 | > 1000 | COc1ccc(NC(=O)CN2C(=O)CC[C@H](NC(=O)[C@@H](N)Cc3ccccc3)C2=O)cc1 |  | 
13 | 5 | 8.27 | Cc1ccc(NC(=O)CN2C(=O)CC[C@H](NC(=O)[C@@H](N)Cc3ccccc3)C2=O)c(C)c1 | 1970 | 8590
14 | 6.92 | 60.4 | N[C@@H](Cc1ccccc1)C(=O)N[C@H]1CCC(=O)N(CC(=O)Nc2cccc(Cl)c2)C1=O | 2220 | 9480
15 | 245 | 62.7 | N[C@@H](Cc1ccccc1)C(=O)N[C@H]1CCC(=O)N(CC(=O)Nc2ccccc2F)C1=O |  | 
16 | 74 | 71.6 | N[C@@H](Cc1ccccc1)C(=O)N[C@H]1CCC(=O)N(CC(=O)Nc2ccc(Br)cc2)C1=O |  | 
17 | 170 | 131 | N[C@@H](Cc1ccccc1)C(=O)N[C@H]1CCC(=O)N(CC(=O)Nc2ccc(F)c(Cl)c2)C1=O |  | 
18 | 53.4 | 46.9 | N[C@@H](Cc1ccccc1)C(=O)N[C@H]1CCC(=O)N(CC(=O)Nc2ccc(F)c(F)c2)C1=O |  | 
19 | 13.4 | 454 | N[C@@H](Cc1ccccc1)C(=O)N[C@H]1CCC(=O)N(CC(=O)NCC(=O)OCc2ccccc2)C1=O |  | 
20 | 49.7 | 127 | NC(Cc1ccccc1)C(=O)N[C@H]1CCC(=O)N(CC(=O)NCCC(=O)OCc2ccccc2)C1=O (single isomer, unassigned) |  | 
21 | 12.8 | 22.7 | NC(Cc1ccccc1)C(=O)N[C@H]1CCC(=O)N(CC(=O)NCCC(=O)O)C1=O (single isomer, unassigned) |  | 
22 | 12.6 | > 1000 | NC(Cc1ccccc1)C(=O)N[C@H]1CCC(=O)N(CC(=O)N[C@@H](CCC(=O)O)C(=O)O)C1=O (single isomer, unassigned) |  | 
23 | 304 | 141 | NC(Cc1ccccc1)C(=O)N[C@H]1CCC(=O)N(CC(=O)NCC(=O)NO)C1=O (single isomer, unassigned) |  | 
24 |  | 157 | CC(C)C[C@H](NC(=O)[C@@H](O)[C@H](N)Cc1ccccc1)C(=O)O [UBENIMEX] | 1130 | 8590
